# What was measured:
# [1] = system: (CUG)960 foci in HeLa cells transfected with DMPK-CUG960 and GFP-MBNL1; experiment: FISH / confocal microscopy of ribonuclear foci in fixed DM1 cell model; type: cell-based; conditions: 50 µM, 48 h
# In short: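 HeLa cells (ca. 120,000/well, on coverslips) were co-transfected next day at 70–80% confluence with 500 ng DMPK–CUG960 (or CUG0 control) and 500 ng GFP-MBNL1 plasmids using Lipofectamine. After 4 h the medium was changed and test compound added (20–100 µM) for two days; 50 µM spermine served as the control compound. Cells were fixed (4% PFA), permeabilized and probed with Cy3-(CAG)10 for 2 h at 37 °C. Nuclei were stained with TO-PRO-3 and scored by confocal microscopy; results are mean ± standard error of ≥3 independent experiments with two-tailed p-values.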
# [2] = system: insulin receptor (IR) pre-mRNA alternative splicing; experiment: IR splicing assay; type: cell-based; conditions: 50 µM, DM1 cell model
smiles,measurement,setting,value
"NCCCNCCCCNCCCN [spermine, reference compound]",effect on (CUG)960 foci,[1],no effect
same,effect on the IR mis-splicing,[2],no effect
